# Screens as filed in PubChem.
# Shown is part of a subset that was picked to be rich in hits.
# T cruzi growth-1: blocks T. cruzi growth in NIH3T3 culture; T. cruzi beta-gal in NIH3T3, GalScreen luminescence, 90 h; inhibition, % at 8.34 µM; 77,000 compounds, 5.9% hits;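 active = mean inhibition above about 93%, with at least 55% of replicates each passing it, limit read from the data, passing the limit was not always enough; inconclusive = only one of those two conditions holds; inactive = neither condition holds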
# IDH1 R132H inh: blocks human IDH1 R132H reductase activity | O75874 | diaphorase/resazurin fluorescence, 60 min | inhibition, % at 10 µM | 70,000 compounds, 0.18% hits; in the data active = inhibition above about 34%; inconclusive = no clear call, values can overlap the other calls; inactive = below about 11%;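 note: 0% = DMSO and 100% = no enzyme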
# KDM4C inh: inhibitors of human demethylase GASC-1 KDM4C | AID 720574 | 96,000 compounds, 0.15% hits | GST-KDM4C 2-372, H3K9me3 peptide, LANCE TR-FRET | Q9H3R0 | inhibition, % at 12.5 µM;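 active = mean replicate inhibition above about 25%, with at least 55% of replicates also reaching it, limit read from the data, passing the limit was not always enough; inconclusive = only one of those two conditions met; inactive = neither condition met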
# Target sequence (Q9H3R0 2-372 limits assumed): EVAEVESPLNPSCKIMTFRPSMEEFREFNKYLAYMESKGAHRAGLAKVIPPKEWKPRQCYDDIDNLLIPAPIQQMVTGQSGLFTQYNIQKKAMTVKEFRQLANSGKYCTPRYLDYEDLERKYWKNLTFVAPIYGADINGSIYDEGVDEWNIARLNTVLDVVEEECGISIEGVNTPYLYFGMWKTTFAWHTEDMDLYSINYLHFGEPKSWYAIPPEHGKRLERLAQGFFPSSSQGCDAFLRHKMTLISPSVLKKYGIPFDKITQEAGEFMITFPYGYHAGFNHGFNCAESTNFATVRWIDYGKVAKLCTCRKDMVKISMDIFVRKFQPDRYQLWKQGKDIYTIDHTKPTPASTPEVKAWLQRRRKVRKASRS
#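 Material: GST-tagged GASC-1 (JMJD2C) catalytic fragment, aa 2-372. Input: enzyme final amount 10 nM. Medium: HEPES buffer, pH 7.5, plus ascorbate. Reagent: H3K9me3 peptide substrate, Fe(II), 2-oxoglutarate. Doses: single dose. Times: reaction 30 min RT, detection step 1 h RT. Measured by: LANCE TR-FRET. Evaluation: Fall in 671/618 emission ratio as inhibition.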
# T cruzi growth-2: blocks T. cruzi growth in NIH3T3 host cells; shares compounds with T cruzi growth-1; T. cruzi beta-gal in NIH3T3, GalScreen luminescence, 90 h; inhibition, % at 8.35 µM; 5,600 compounds, 72% hits; AID 651739;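 active = mean replicate inhibition above about 95% and at least 55% of replicates individually reaching it, limit read from the data; inconclusive = only one of the two criteria is met; inactive = neither criterion is met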
# T cruzi growth-3: inhibitors of T. cruzi proliferation. shares compounds with T cruzi growth-1. T. cruzi beta-gal in NIH3T3, GalScreen luminescence, 90 h. inhibition, % at 2.09 µM. 5,600 compounds, 21% hits. AID 651740;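 active = mean inhibition above about 95%, with at least 55% of replicates also reaching it, limit read from the data; inconclusive = meets just one of the two conditions; inactive = meets neither condition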;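 note: plate controls were neutral control median for no effect and positive control median for full effect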
# NIH3T3 tox: cytotoxicity in mouse NIH/3T3 fibroblasts; AID 651742; 5,600 compounds, 14% hits; NIH/3T3 viability, CellTiter-Glo ATP luminescence, 90 h; shares compounds with T cruzi growth-1; cytotoxicity (signal decrease), % at 8.35 µM;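 active = mean signal decrease across replicates above about 35% based on untreated-well scatter, with enough replicates individually passing, limit read from the data; inconclusive = no rule stated though some were filed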;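 note: 0% = median of neutral control wells and 100% = median of positive control wells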
# NIH3T3 tox 2: kills mouse NIH/3T3 fibroblasts; inhibition, % at 24.9 µM; 5,600 compounds, 56% hits; shares compounds with T cruzi growth-1; NIH/3T3 viability, CellTiter-Glo ATP luminescence, 90 h;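 active = mean loss of cell viability signal at or above a set limit, and enough replicates individually reaching it; inconclusive = meets only the mean limit or only the replicate share; inactive = meets neither condition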;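 note: 0% = median of neutral control wells and 100% = median of positive control wells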
# * = called active by the depositor; ? = inconclusive; . = no result shown.
SMILES,T cruzi growth-1,IDH1 R132H inh,KDM4C inh,T cruzi growth-2,T cruzi growth-3,NIH3T3 tox,NIH3T3 tox 2
O=C(C[C@@H]1CC[C@@H]2[C@H](COC[C@@H](O)CN2S(=O)(=O)c2ccc(F)cc2)O1)NCC1CC1,16,.,0,.,.,.,.
C[C@H]1CN([C@@H](C)CO)C(=O)c2c(c3ccccc3n2C)-c2ccccc2CO[C@@H]1CN(C)S(=O)(=O)c1ccc(Cl)cc1,58,.,-1,.,.,.,.
C[C@@H]1CN([C@H](C)CO)C(=O)c2cc(NS(=O)(=O)c3cccs3)ccc2O[C@@H](C)CCCCO[C@H]1CN(C)S(=O)(=O)c1ccc(Cl)cc1,.,-1,-1,.,.,.,.
C[C@H](CO)N1C[C@H](C)[C@H](CN(C)C(=O)Nc2ccc(C(F)(F)F)cc2)Oc2ccc(NC(=O)C3CCCCC3)cc2C1=O,?,1,-3,100*,33,44*,52*
Cc1ccc(Cl)cc1N(CC(=O)O)S(C)(=O)=O,.,0,.,.,.,.,.
C/C=C/c1ccccc1[C@H]1[C@@H](C#N)N(c2ncc(CC)s2)[C@@H]1CO,.,.,-1,.,.,.,.
C[C@@H]1CCCCO[C@@H](CN(C)C(=O)Nc2ccccc2)[C@H](C)CN([C@H](C)CO)C(=O)c2cc(NC(=O)Cc3ccccc3)ccc2O1,67,2,0,.,.,.,.
CCn1c(SCC(=O)Nc2ccc(F)cc2)nnc1-c1cccc(Cl)c1,.,0,.,.,.,.,.
O=C(C[C@H]1CC[C@H]2[C@@H](COC[C@H](O)CN2C(=O)Nc2cc(Cl)cc(Cl)c2)O1)N1CCCCC1,99*,.,0,109*,39,11,20
CCCNC(=O)C[C@@H]1C[C@H]2c3cc(NS(=O)(=O)c4ccccc4)ccc3O[C@H]2[C@@H](CO)O1,-7,0,0,.,.,.,.
O=S(=O)(c1ccccc1)N1CCCCN2[C@H](C1)[C@@H](c1ccc(-c3ccccc3F)cc1)[C@@H]2CO,17,.,.,.,.,.,.
C[C@H](CO)N1C[C@H](C)[C@H](CN(C)Cc2ccc(Oc3ccccc3)cc2)Oc2ncc(-c3cccnc3)cc2C1=O,49,6,1,.,.,.,.
O=C(C[C@H]1CC[C@@H]2[C@H](COC[C@H](O)CN2C(=O)Nc2ccc(C(F)(F)F)cc2)O1)NC1Cc2ccccc2C1,38,.,-1,.,.,.,.
O=C(c1ccc(F)cc1)N1CCCCN2[C@H](C1)[C@H](c1ccc(-c3ccccc3)cc1)[C@@H]2CO,93,.,0,.,.,.,.
O=C(NC(=S)c1c(-c2ccccc2)cc2ccccn12)c1ccccc1,.,0,.,.,.,.,.
CC(C)C#Cc1ccc2c(c1)O[C@@H](CN(C)C(=O)c1cccc(F)c1)[C@H](C)CN([C@@H](C)CO)S2(=O)=O,107*,6,-1,110*,27,27,60*
CCN1CCOC(CC(=O)Nc2cc(OC)cc(OC)c2)C1=O (stereo not given),.,0,.,.,.,.,.
CN(CCO)c1ccc(/C=N/NC(=O)c2cccc(C(=O)NO)c2)cc1,.,0,.,.,.,.,.
CC(C)(C)c1ccc(S(=O)(=O)NCC(=O)Nc2ccc3c(c2)OCCO3)cc1,.,0,.,.,.,.,.
CC=Cc1ccc2n(c1=O)C[C@H]1[C@H](CO)[C@@H](C(=O)NCc3ccccc3F)N(S(C)(=O)=O)[C@@H]21 (mixture of isomers),47,.,0,.,.,.,.
COc1ccccc1-c1ccc2c(c1)[C@H]1[C@H](CCN1C(=O)C1CCCCC1)[C@@H](CO)N2,-3,.,-1,.,.,.,.
C[C@H](CO)N1C[C@H](C)[C@H](CN(C)Cc2ccccc2)OCCCC[C@H](C)Oc2ccc(NC(=O)Nc3cccc4ccccc34)cc2C1=O,117*,-3,-2,92,63,7,93*
CN(C)C(=O)c1ccc(-c2ccc([C@@H]3[C@H](CO)N4CCCCN(C(=O)C5CC5)C[C@@H]34)cc2)cc1,67,.,0,.,.,.,.
CN1c2ccc(Br)cc2[C@@H]2[C@@H](CCN2S(=O)(=O)c2ccccc2)[C@@H]1CO,54,.,0,.,.,.,.
COC(=O)c1cc(NC(=O)CC2Sc3ccccc3NC2=O)cc(C(=O)OC)c1 (stereo not given),.,0,.,.,.,.,.
SMILES,T cruzi growth-1,IDH1 R132H inh,KDM4C inh,T cruzi growth-2,T cruzi growth-3,NIH3T3 tox,NIH3T3 tox 2
Cc1ccc(-c2nc3cc(Cl)cc(Cl)c3o2)cc1NC(=O)COc1ccc([N+](=O)[O-])cc1,.,0,.,.,.,.,.
COc1cccc(-n2nnnc2SCC(=O)Nc2ccccc2)c1,.,0,.,.,.,.,.
COc1cccc(-c2ccc([C@H]3[C@@H](CO)N4CCCCN(S(=O)(=O)c5cccs5)C[C@@H]34)cc2)c1,74,.,1,.,.,.,.
Cc1ccccc1-c1ccc([C@H]2[C@H]3CN(C(=O)Nc4ccc(F)cc4)CCCCN3[C@H]2CO)cc1,101*,.,0,111*,56,25,76*
C/C=C/c1ccc([C@H]2[C@@H](CO)N(c3nc(CC)cs3)[C@H]2CNC(C)C)cc1,98*,.,-1,98*,59,18,103*
C[C@@H]1CCCCO[C@H](CN(C)C(=O)Nc2ccc(F)cc2)[C@@H](C)CN([C@H](C)CO)C(=O)c2cc(NC(=O)Cc3ccccc3)ccc2O1,55,.,-1,.,.,.,.
C[C@@H]1CN([C@@H](C)CO)C(=O)c2cc(NC(=O)NC3CCCCC3)ccc2O[C@@H]1CN(C)Cc1ccc(Cl)c(Cl)c1,?,-6,1,97*,10,28,27
C[C@H](CO)N1C[C@H](C)[C@H](CN(C)C(=O)Nc2ccc3c(c2)OCO3)Oc2ncc(C#Cc3ccc(C(F)(F)F)cc3)cc2C1=O,?,2,-1,100*,?,26,106*
Cc1nc(SCC(=O)c2ccc3c(c2)OCCO3)c2c3c(sc2n1)CCC3,.,1,.,.,.,.,.
COC(=O)c1cn(CC(=O)NCC2CCCO2)c2ccccc12 (stereo not given),.,0,.,.,.,.,.
Cc1cccc(-c2ccc([C@@H]3[C@@H](CO)N4CCCCN(S(=O)(=O)c5cccc(C)c5)C[C@H]34)cc2)c1,90,.,-1,.,.,.,.
COc1cc(OC)c(NC(=O)CSc2nnc(-c3ccccc3)n2C)cc1Cl,.,0,.,.,.,.,.
O=C(C[C@@H]1CC[C@@H]2[C@H](COC[C@@H](O)CN2C(=O)Nc2ccc(C(F)(F)F)cc2)O1)NC1Cc2ccccc2C1,112*,.,0,96*,94,21,105*
C[C@@H]1CN([C@@H](C)CO)C(=O)c2cccc(NC(=O)C3CCOCC3)c2O[C@@H]1CN(C)C(=O)Nc1cccc2ccccc12,100*,-2,-1,-19,15,5,15
CCn1c(SCC(=O)c2ccc(F)cc2)nnc1-c1cccnc1,.,1,.,.,.,.,.
C[C@@H]1CCCCO[C@@H](CN(C)C(=O)Nc2ccc3c(c2)OCO3)[C@H](C)CN([C@@H](C)CO)C(=O)c2cc(NS(=O)(=O)c3ccccc3)ccc2O1,50,.,1,.,.,.,.
CC(C)c1ccc2oc(-c3ccc(NC(=O)COc4ccc([N+](=O)[O-])cc4)cc3)nc2c1,.,1,.,.,.,.,.
O=C(C[C@H]1CC[C@@H](NC(=O)Nc2cc(F)ccc2F)[C@H](CO)O1)Nc1ccc(-c2ccccc2)cc1,132*,0,-2,106*,75,23,32*
O=C(Nc1cccc(F)c1)N1CCCCN2[C@H](CO)[C@@H](c3ccc(C#Cc4cccnc4)cc3)[C@@H]2C1,105*,.,-2,109*,?,15,81*
